One compound from ChEMBL document CHEMBL1138485, “Discovery of inducible nitric oxide synthase (iNOS) inhibitor development candidate KD7332, part 1: Identification of a novel, potent, and selective series of quinolinone iNOS dimerization inhibitors that are orally active in rodent pain models” (J Med Chem, 2009) can be followed below.

This test concerns the target T1, Nitric oxide synthase 3 (Homo sapiens) (UniProt P29474).
T1 sequence (whole entry): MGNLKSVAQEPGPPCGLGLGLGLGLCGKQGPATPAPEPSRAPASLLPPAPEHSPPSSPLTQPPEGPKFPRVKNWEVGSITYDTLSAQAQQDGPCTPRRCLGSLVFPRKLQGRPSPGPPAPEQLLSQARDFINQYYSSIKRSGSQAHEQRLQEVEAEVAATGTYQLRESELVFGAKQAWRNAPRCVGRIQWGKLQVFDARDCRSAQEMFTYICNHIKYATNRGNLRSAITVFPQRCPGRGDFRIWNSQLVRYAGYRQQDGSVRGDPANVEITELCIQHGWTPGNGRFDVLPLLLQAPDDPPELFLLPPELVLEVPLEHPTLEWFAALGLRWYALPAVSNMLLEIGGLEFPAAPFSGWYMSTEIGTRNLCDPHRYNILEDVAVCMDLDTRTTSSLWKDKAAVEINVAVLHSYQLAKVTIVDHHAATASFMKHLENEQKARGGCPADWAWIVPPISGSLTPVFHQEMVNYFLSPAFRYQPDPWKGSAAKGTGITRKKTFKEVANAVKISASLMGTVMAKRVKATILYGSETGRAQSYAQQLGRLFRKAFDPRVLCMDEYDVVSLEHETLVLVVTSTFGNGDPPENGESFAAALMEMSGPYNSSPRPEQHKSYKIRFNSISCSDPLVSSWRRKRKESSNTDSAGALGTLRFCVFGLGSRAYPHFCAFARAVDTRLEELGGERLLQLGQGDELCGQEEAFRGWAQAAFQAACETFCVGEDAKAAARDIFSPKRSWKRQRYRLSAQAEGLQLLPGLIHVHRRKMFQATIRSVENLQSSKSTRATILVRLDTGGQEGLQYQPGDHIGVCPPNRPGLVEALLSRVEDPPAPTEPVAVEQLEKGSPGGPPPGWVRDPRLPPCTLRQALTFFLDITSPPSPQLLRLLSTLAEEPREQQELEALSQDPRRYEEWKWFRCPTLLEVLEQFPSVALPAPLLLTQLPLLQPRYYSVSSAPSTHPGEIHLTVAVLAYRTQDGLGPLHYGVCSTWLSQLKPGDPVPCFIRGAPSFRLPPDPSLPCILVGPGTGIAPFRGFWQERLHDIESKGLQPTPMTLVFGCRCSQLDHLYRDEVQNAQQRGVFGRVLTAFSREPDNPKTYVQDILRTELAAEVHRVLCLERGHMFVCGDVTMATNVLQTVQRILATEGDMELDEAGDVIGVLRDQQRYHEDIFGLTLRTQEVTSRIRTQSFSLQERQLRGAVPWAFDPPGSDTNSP
Kind of test: Inhibition of human eNOS expressed in HEK293 cells assessed as NO production at 100 uM by transient transfection assay relative to BBS-4. It counts as cell-based. In short, it runs like this:
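HEK293 cells transiently transfected with human eNOS (15 µg plasmid) or nNOS (10 µg plasmid), Fugene 6 at 3:1 µL:µg, 4 h at 37 °C, 10% CO2. Plated at 5 × 10⁵ cells/mL with compound; SEITU 100 µM final as positive control. After 24 h, activated with A23187 (83 nM final, eNOS) or ionomycin (30 µM final, nNOS). After 18 h more, NO read by DAN fluorescence. Inhibition is relative to the maximal inhibition by the control dimerization inhibitor. 3 runs, 10-point curves, n = 3/point.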

Bounds are passed on as bounds.

As usually defined, the inhibition is how much of the control response was suppressed. In the case of `CC(C)C(=O)N(Cc1cc(=O)[nH]c2c(F)cccc12)c1cccc(Cl)c1`, the inhibition was below 50%.
